# The array DNA melting data of Ke et al. (doi:10.1101/2024.01.08.574731)
# Columns and labels:
# [1] = folding enthalpy; higher = less favourable; fluorescence melt of hairpins on a sequencing array, two-state fit; conditions: sodium 0.088 M
# Method in brief: (§1)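 In 50 mM Na-HEPES pH 8.0 containing 25 mM NaCl, hairpins from the library on a sequenced MiSeq flow cell were imaged for Cy3 fluorescence at 2.5 °C steps up to 60 °C, with Cy3 and quencher oligos annealed. After normalisation to pre-quench Cy3 and to control constructs, two-state fits with bootstrapping gave melting temperature and folding enthalpy. Four replicates were combined by inverse-variance weighting, and fitted temperatures were shifted up by 9.35 °C to match UV melts.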
# [2] = melting temperature; fluorescence melt of hairpins on a sequencing array, two-state fit, raised by 9.35 °C to match UV melts; conditions: sodium 0.088 M
# Method in brief: as §1
Sequence,folding enthalpy [1],Tm [2]
GAACACCGAAAGGTATTC (((.(((....))).))),-25 kcal/mol,37.8 °C
GAACACGAAAGTGAATTC ((((((....)))..))),-13.3 kcal/mol,25.1 °C
GAACACGAAAGTGGCTTC ((((((....)))..))),-23 kcal/mol,45.4 °C
GAACACGGAAACGCGTTC ((((.((....)).)))),-35.8 kcal/mol,48.1 °C
GAACACGGAAACGTATTC (((.(((....))).))),-22.6 kcal/mol,33 °C
GAACACGGAAACGTGTTC (((((((....))))))),-38.1 kcal/mol,67.5 °C
GAACAGGGAAACCCGTTC ((((.((....)).)))),-24.4 kcal/mol,41.8 °C
GAACAGGGAAACCTGCTC ((.((((....)))).)),-18.8 kcal/mol,37.1 °C
GAACAGGGAAACCTGTTC (((((((....))))))),-37.8 kcal/mol,59.4 °C
GAACATGAAAATGTTC ((((((....)))))),-28.9 kcal/mol,52 °C
GAACCACCGAAAGGTTTC (((..(((....)))))),-9.16 kcal/mol,22.3 °C
GAACCAGGAAACTGGCTC ((.((((....)))).)),-21.8 kcal/mol,39.6 °C
GAACCCCGAAAGGGATTC (((.(((....))).))),-28.5 kcal/mol,46 °C
GAACCCCGAAAGGGCTTC (((.(((....))).))),-15.3 kcal/mol,34.3 °C
GAACCCGAAAGGGTTTC ((((((....))).))),-12.1 kcal/mol,56.9 °C
GAACCCGAAAGGGTTTTC ((((((....)))..))),-13.4 kcal/mol,55.9 °C
GAACCCGGAAACGAGTTC ((((.((....)).)))),-27.2 kcal/mol,40.8 °C
GAACCCGGAAACGGATTC (((.(((....))).))),-21 kcal/mol,41.5 °C
GAACCGCGAAAGCGCTTC (((.(((....))).))),-10.6 kcal/mol,35.1 °C

Sequence,folding enthalpy [1],Tm [2]
GAACCGGAAACGGTTC ((((((....)))))),-33 kcal/mol,67.4 °C
GAACCGGGAAACTGGTTC (((((.(....).))))),-41.7 kcal/mol,51.4 °C
GAACCTGGAAACAGGCTC ((.((((....)))).)),-18.9 kcal/mol,40 °C
GAACGACGAAAGTCATTC (((.(((....))).))),-21.6 kcal/mol,38.6 °C
GAACGAGGAAACTCATTC (((.(((....))).))),-15.5 kcal/mol,24.8 °C
GAACGAGGAAACTCGTCC (.(((((....))))).),-13.7 kcal/mol,37.8 °C
GAACGAGGAAACTCGTTC (((((((....))))))),-41.2 kcal/mol,63.8 °C
GAACGCCGAAAGGCTTC (((.(((....)))))),-14.1 kcal/mol,44.1 °C
GAACGCGAAAGCGAATTC ((((((....)))..))),-10.7 kcal/mol,28.8 °C
GAACGCGAAAGCGCGTTC ((((((....)))..))),-25.5 kcal/mol,63.1 °C
GAACGCGAAAGCGGATTC ((((((....)))..))),-15.8 kcal/mol,49.5 °C
GAACGCGGAAACGTGTTC ((((.((....)).)))),-37.7 kcal/mol,56 °C
GAACGGCGAAAGCCTTTC (((.(((....))).))),-18 kcal/mol,39.7 °C
GAACGGGGAAACCCATTC (((.(((....))).))),-19 kcal/mol,33.2 °C
GAACTACGAAAGTAATTC (((.(((....))).))),-17.3 kcal/mol,31.5 °C
GAACTAGGAAACTAGCTC ((.((((....)))).)),-21.3 kcal/mol,29 °C
GAACTAGGAAACTGGTTC ((((.((....)).)))),-29 kcal/mol,43 °C
GAACTCCGAAAGGATTTC (((.(((....))).))),-23.5 kcal/mol,35.2 °C
